pEC50: −log10 of the molar value. Entries after “also recorded” stand apart in the source; their conditions may differ. Where two headings read alike, the source gives them in different places. Peptide text beside a SMILES is read from it.
Legend:
[1] = biological target: T1, hTas1R2:S40T/D142E+hTas1R3 (Homo sapiens, UniProt Q8TE23, D142E/S40T); assay: Ca2+ mobilization, mutated human receptor; format: cell-based; conditions: for calcium response to sweetener: aspartame 10mM, neotame 1mM, sucralose 2 mM, compared with hTas1R2/hTas1R3; for response in dose-response experiment: versus hTas1R2+hTas1R3
T1 sequence (Q8TE23 20-839 S40T/D142E): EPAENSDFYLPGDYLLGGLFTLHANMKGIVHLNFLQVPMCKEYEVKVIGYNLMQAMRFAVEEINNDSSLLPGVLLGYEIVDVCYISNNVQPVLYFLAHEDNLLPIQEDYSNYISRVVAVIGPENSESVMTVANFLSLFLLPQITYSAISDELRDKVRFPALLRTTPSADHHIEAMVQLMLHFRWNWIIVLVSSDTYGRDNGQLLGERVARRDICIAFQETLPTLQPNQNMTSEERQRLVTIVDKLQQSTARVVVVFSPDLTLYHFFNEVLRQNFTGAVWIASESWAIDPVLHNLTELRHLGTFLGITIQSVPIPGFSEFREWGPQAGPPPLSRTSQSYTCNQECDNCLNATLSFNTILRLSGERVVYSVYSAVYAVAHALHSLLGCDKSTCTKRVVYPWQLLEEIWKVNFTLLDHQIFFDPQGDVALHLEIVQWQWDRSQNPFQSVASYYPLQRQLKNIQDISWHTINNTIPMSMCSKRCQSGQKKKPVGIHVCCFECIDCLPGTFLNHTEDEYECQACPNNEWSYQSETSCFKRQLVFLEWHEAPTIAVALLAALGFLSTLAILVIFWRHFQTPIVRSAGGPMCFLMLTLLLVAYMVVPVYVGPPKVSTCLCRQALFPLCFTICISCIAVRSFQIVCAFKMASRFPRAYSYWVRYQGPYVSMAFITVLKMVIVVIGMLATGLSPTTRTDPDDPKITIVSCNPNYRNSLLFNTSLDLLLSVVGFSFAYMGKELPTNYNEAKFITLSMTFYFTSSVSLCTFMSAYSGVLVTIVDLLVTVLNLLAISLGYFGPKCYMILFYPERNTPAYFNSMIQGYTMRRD
T1 sequence (Q7RTX0 21-852 partner): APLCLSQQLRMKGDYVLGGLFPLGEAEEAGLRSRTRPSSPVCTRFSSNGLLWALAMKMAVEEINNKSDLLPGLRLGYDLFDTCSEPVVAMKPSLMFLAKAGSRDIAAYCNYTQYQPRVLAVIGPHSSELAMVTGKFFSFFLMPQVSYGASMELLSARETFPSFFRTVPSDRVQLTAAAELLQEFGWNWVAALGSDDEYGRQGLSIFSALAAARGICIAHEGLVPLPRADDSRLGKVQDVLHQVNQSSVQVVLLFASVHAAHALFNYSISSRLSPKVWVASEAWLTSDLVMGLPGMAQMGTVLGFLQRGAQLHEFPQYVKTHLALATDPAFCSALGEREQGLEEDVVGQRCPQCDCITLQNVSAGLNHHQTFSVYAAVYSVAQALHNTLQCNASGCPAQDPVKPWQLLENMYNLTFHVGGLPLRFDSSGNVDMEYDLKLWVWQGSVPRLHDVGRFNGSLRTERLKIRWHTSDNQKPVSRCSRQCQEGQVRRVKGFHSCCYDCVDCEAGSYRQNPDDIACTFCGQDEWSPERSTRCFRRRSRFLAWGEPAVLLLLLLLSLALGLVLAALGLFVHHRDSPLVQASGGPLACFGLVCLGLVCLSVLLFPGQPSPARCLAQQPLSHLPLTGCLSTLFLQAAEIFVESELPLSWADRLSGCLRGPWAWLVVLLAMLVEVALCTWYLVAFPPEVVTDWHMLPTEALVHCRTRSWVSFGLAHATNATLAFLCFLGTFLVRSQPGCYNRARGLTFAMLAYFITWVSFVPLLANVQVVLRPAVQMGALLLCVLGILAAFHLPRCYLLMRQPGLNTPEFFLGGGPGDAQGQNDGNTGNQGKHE

[2] = biological target: smTas1R2:T40S/L66V/S67I/E142D+smTas1R3 (Saimiri sciureus, UniProt A3QP08, E142D/L66V/S67I/T40S); assay: Ca2+ mobilization, mutated squirrel monkey receptor; format: cell-based, squirrel monkey (Saimiri sciureus); conditions: aspartame 10mM, neotame 1mM, sucralose 2 mM; compared with smTas1R2/smTas1R3
[3] = biological target: smTas1R2:T40S/S67I+smTas1R3 (Saimiri sciureus, UniProt A3QP08, S67I/T40S); assay: as above; format: cell-based, squirrel monkey (Saimiri sciureus); conditions: aspartame 10mM, neotame 1mM, sucralose 2 mM
hTas1R2:D142E+hTas1R3 = hTas1R2:D142E+hTas1R3 (Homo sapiens, UniProt Q8TE23, D142E); assay: Ca2+ mobilization, mutated human receptor; format: cell-based; conditions: aspartame 10mM, neotame 1mM, sucralose 2 mM; compared with hTas1R2/hTas1R3
Outline: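 HEK293E cells grown at 37°C in Opti-MEM with 5% FBS and seeded at 50,000/well. Cells co-lipofected with Tas1R plasmids and Gα16-gust44 (0.06 μg each per well); medium changed at 20 h, assayed 24 h later. Cells loaded 1 h with Fluo-4 AM in HEPES-buffered HBSS. Tastant added at 30 s; fluorescence (ex 488/em 525 nm) read every 2 s for 150 s more. ΔF/F normalised to human receptor maximal sucralose response; mean ± SEM, three independent experiments.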

[4] = biological target: smTas1R2:S67I/E142D+smTas1R3 (Saimiri sciureus, UniProt A3QP08, E142D/S67I); assay: Ca2+ mobilization, mutated squirrel monkey receptor; format: cell-based, squirrel monkey (Saimiri sciureus); conditions: for response in dose-response experiment: versus smTas1R2+smTas1R3; for Bottom (B) of sigmoid dose-response fit / Top (T) of sigmoid dose-response fit: ΔF/F normalized to maximum response of hTas1R2/hTas1R3 to neotame
[5] = HEK293E cells with Gα16-gust44, dose-response, calcium mobilization
[6] = ΔF/F normalized to maximum response of hTas1R2/hTas1R3 to neotame

Sequence of smTas1R2:S67I/E142D+smTas1R3 (A3QP08 20-834 S67I/E142D): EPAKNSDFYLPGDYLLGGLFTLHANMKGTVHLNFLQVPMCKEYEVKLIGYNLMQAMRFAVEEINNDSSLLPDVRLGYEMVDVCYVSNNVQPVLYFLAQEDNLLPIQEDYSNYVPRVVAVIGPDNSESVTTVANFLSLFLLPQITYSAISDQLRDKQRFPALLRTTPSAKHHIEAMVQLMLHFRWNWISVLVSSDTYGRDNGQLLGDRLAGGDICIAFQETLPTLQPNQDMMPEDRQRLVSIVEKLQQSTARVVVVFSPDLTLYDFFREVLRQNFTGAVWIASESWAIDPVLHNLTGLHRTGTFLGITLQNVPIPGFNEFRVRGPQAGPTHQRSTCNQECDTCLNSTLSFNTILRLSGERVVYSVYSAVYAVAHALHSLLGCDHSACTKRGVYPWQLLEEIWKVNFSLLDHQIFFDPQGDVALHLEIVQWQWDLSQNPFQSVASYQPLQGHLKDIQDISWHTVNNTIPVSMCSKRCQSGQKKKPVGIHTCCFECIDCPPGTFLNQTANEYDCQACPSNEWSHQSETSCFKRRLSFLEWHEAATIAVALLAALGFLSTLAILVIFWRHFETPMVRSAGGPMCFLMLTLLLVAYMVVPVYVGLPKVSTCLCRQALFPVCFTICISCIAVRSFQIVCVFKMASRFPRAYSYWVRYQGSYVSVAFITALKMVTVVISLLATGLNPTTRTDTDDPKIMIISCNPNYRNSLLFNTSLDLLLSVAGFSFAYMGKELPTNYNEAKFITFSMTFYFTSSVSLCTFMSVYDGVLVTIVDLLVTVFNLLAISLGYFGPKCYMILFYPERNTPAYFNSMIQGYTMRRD
Sequence of hTas1R2:D142E+hTas1R3 (Q8TE23 20-839 D142E, one chain of several): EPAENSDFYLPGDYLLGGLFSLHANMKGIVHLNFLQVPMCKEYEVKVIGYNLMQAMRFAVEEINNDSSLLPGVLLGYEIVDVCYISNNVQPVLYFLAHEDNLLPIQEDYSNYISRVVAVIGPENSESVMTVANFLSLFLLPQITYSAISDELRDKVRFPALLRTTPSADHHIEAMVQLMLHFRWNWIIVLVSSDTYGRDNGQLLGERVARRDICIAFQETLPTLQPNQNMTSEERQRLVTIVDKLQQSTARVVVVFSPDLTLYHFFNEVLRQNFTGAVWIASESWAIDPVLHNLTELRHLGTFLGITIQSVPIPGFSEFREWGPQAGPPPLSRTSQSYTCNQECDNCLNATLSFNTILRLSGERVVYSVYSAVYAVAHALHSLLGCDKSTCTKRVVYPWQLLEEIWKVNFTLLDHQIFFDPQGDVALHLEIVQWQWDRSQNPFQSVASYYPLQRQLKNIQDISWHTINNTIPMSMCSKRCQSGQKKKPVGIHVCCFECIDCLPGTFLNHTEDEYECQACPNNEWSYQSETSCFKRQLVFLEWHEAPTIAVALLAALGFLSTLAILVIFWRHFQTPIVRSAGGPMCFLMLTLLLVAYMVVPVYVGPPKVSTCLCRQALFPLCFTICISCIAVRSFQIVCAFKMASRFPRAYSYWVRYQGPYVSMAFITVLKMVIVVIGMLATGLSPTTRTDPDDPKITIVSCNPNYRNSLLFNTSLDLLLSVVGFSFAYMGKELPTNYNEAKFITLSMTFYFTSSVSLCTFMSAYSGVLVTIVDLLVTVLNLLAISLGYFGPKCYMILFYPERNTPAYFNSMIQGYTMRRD
Sequence of smTas1R2:T40S/L66V/S67I/E142D+smTas1R3 (A3QP08 20-834 T40S/L66V/S67I/E142D): as the sequence (A3QP08 20-834 S67I/E142D) above, with T21S, L47V counted along it
Sequence of smTas1R2:T40S/S67I+smTas1R3 (A3QP08 20-834 T40S/S67I): as the sequence (A3QP08 20-834 S67I/E142D) above, with T21S, D123E counted along it

Row | SMILES | pEC50 [1, 5] | calcium response to sweetener [1] | response in dose-response experiment ([1]; dose-response) | Bottom (B) of sigmoid dose-response fit [1, 6] | Top (T) of sigmoid dose-response fit [1, 6] | calcium response to sweetener [2] | calcium response to sweetener [3] | calcium response to sweetener (hTas1R2:D142E+hTas1R3) | pEC50 [4, 5] | response in dose-response experiment ([4]; dose-response) | Bottom (B) of sigmoid dose-response fit [4] | Top (T) of sigmoid dose-response fit [4] | pEC50 [4]
1 | COC(=O)[C@H](Cc1ccccc1)NC(=O)[C@H](CC(=O)O)NCCC(C)(C)C [neotame] | 2.85 | significantly reduced; also recorded: reduced the response to neotame by half | weaker responses | 1.387 | 61.12 | significant responses | no response | significantly decreased | 3.00 | good responses | −5.754 | 56.59 | 
2 | COC(=O)[C@H](Cc1ccccc1)NC(=O)[C@@H](N)CC(=O)O [aspartame, L-α-aspartly-L-phenylalanine methyl ester] (H-Asp-Phe-OMe) |  | abolished | no responses |  |  | significant responses | no response | almost abolished; also recorded: abolishes the activity |  | good response | −0.6682 | 26.17 | 2.25

Source: article PMC3149845 (The Journal of neuroscience : the official journal of the …, 2011)
